Only some compounds are listed: those with a hit (about 1.9% of all), similar ones and a draw of the others.
Scp1 inh – Scp-1 phosphatase inhibitors, primary screen, biochemical, colorimetric, uHTS; Recombinant Scp1, phosphopeptide, malachite green phosphate absorbance; inhibition, % at 20 µM; AID 493091, 2011; Carboxy-terminal domain RNA polymerase II polypeptide A small phosphatase 1 (Homo …; 0.88% of 340,000 active;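 active means inhibition above about 50% at 20 µM, limit read from the data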;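 further: plate controls were DMSO wells with enzyme for no effect and wells lacking enzyme for full effect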
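Test system: SCP-1 catalytic domain; Buffer or medium: Acidic Tris acetate buffer with magnesium and detergent; Also added: Phosphorylated 17-residue peptide substrate; Compound: single 20 µM dose, 1% DMSO; Schedule: enzyme reaction 45 min at room temperature, colour 5 min, stabilisation 30 min; Signal: Phosphate-binding colour reagent, absorbance read at 630 nm.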
LMPTP block – LMPTP phosphatase inhibitors, primary screen, biochemical, fluorescence intensity, uHTS. recombinant LMPTP-A, OMFP fluorogenic substrate. AID 651560, 2012. Low molecular weight phosphotyrosine protein phosphatase (Homo sapiens), P24666. 0.22% of 360,000 active. inhibition, % at 20 µM;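 active means compounds that cut the enzyme signal by at least half of the control window in the single-dose screen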;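 further: plate controls were DMSO wells with enzyme plus substrate for no effect and substrate without enzyme for full effect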
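Test system: LMPTP-A phosphatase enzyme; input: 0.625 nM LMPTP-A final; reagent: OMFP substrate, 400 µM final; compound dosing: 20 µM single dose, 3% DMSO; incubation: 50 min dark incubation at room temperature; measured by: endpoint fluorescence intensity from OMFP dephosphorylation; measure: % inhibition relative to no-enzyme and uninhibited control wells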
UBC9 SUMO inh – inhibitors of in vitro SUMOylation cascade, primary screen, biochemical, HTRF, uHTS; SUMO-conjugating enzyme UBC9 (Homo sapiens), P63279; HTRF SUMOylation assay, SAE1/SAE2 + UBC9; inhibition, % at 35 µM; 0.36% of 290,000 active; AID 2006, 2009; in the data active means inhibition above about 50%, passing the limit was not always enough
Target sequence (P63279 whole entry, looked up): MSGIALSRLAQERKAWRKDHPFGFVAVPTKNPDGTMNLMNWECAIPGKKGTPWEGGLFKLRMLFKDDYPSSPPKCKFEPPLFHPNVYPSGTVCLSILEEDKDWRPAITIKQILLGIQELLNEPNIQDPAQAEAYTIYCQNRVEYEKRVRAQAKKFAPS
SUMO1 PPI mod – modulators of SUMO1 protein-protein interactions, primary screen, biochemical, uHTS. Small ubiquitin-related modifier 1 (Homo sapiens), P63165. SUMO1 binding to a labelled peptide, TR-FRET, 1 h. inhibition, % at 20 µM. 0.33% of 360,000 active. AID 602429, 2012; in the data active means inhibition above about 37%
STEP block – STEP phosphatase inhibitors, primary screen, biochemical, fluorescence intensity, uHTS. 0.25% of 360,000 active. Tyrosine-protein phosphatase non-receptor type 5 (Homo sapiens), P54829. recombinant STEP, OMFP fluorogenic substrate. inhibition, % at 20 µM. AID 588621, 2011;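 active means inhibition at 20 µM, scaled per plate between control wells, above about 37%, limit read from the data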;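 further: 0% = DMSO with enzyme and substrate and 100% = substrate only without enzyme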
Target sequence (P54829 whole entry, looked up): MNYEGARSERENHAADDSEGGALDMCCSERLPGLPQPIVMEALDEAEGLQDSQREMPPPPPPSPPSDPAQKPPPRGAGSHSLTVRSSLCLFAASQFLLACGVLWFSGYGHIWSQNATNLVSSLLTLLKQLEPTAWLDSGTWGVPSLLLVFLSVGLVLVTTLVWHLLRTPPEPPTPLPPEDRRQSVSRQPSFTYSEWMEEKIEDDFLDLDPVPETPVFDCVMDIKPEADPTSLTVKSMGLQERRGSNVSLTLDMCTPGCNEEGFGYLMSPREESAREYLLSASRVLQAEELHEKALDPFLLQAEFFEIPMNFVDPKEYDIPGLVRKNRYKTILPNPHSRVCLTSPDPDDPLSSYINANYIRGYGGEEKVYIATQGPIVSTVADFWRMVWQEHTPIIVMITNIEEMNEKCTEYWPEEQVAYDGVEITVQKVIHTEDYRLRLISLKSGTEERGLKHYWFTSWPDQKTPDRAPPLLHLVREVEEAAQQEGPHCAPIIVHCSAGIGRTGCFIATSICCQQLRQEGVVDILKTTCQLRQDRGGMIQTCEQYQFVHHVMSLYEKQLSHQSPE
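Assay system: isolated STEP enzyme. Buffer or medium: pH 6.0 Bis-Tris with DTT and Tween 20. Also added: fluorogenic phosphatase substrate OMFP at 25 µM final. Dosing: 20 µM, 1% DMSO. Timing: 20 min reaction, room temperature, in the dark. Measured by: fluorescence intensity, excitation 480 nm, emission 540 nm. Evaluation: normalized % inhibition.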
DNMT1 block – human DNMT1 methyltransferase inhibitors, primary screen, biochemical, molecular beacon, fluorescence, HinP1I cleavage, uHTS | DNA (cytosine-5)-methyltransferase 1 (Homo sapiens), P26358 | AID 588458, 2011 | 0.83% of 360,000 active | inhibition (reported as % activation of signal), % at 10 µM; in the data active means inhibition above about 50%
DNMT1 inh conf – DNMT1 methyltransferase inhibitor retest, confirmation, biochemical, molecular beacon, fluorescence, single concentration; shares compounds with DNMT1 block; DNMT1 molecular beacon HinP1I cleavage; inhibition, % at 10 µM; 8% of 2,300 active; AID 602385, 2012;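 active means average inhibition of at least 30% in the single-concentration confirmation test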
Beacon interf – beacon fluorescence artifact counter-screen; shares compounds with DNMT1 block; DNMT1 molecular beacon spectral interference counterscreen, fluorescence 485/520; activation (fluorescence interference), % at 10 µM; 1% of 2,300 active; AID 602387;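 active means activation of at least 30% at 10 µM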;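 further: DNMT1 catalytic domain with a HinP1I cleavage step and a FAM/dabcyl DNA beacon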
* hit, by the source's call.

How did CN1CCN(c2ccc(C(CC(N)=O)NC(=O)Cc3ccc(Br)cc3)cc2[N+](=O)[O-])CC1 (stereo not drawn) do in these assays?
Scp1 inh: -1.3; LMPTP block: -0.6; UBC9 SUMO inh: 19.5; SUMO1 PPI mod: 8.0; STEP block: 1.0; DNMT1 block: 0.8

What do the screens show for `CN(c1ccccc1)S(=O)(=O)c1ccc(C(=O)NCc2ccccn2)cc1`?
Scp1 inh: -4.9; LMPTP block: -0.8; UBC9 SUMO inh: -11.9; SUMO1 PPI mod: 5.1; STEP block: -1.4; DNMT1 block: 0.5

Results for CCCSc1nc2c(c(=O)[nH]c(=O)n2C)n1Cc1ccc(C)cc1 ?
Scp1 inh: -1.8; LMPTP block: 0.3; UBC9 SUMO inh: 23.1; SUMO1 PPI mod: 1.3; STEP block: 0.9; DNMT1 block: 53.9*; DNMT1 inh conf: -0.2; Beacon interf: 0.6

How did NC(=O)CC(NC(=O)Cc1ccc(Br)cc1)c1ccc(N2CCC(Cc3ccccc3)CC2)c([N+](=O)[O-])c1 (stereo not drawn) do in these assays?
Scp1 inh: 8.4; LMPTP block: 0.1; UBC9 SUMO inh: 40.5; SUMO1 PPI mod: 5.9; STEP block: 6.6; DNMT1 block: 86.9*; DNMT1 inh conf: -7.0; Beacon interf: -4.8

What do the screens show for `O=C(N/N=C/C=C/c1ccccc1[N+](=O)[O-])c1cccs1`?
Scp1 inh: -8.2; LMPTP block: -1.1; UBC9 SUMO inh: -8.4; SUMO1 PPI mod: -16.3; STEP block: -4.6; DNMT1 block: -0.2

How did COc1ccc2cc(/C(C)=N/NC(=O)c3cc(-c4cccnc4)nc4ccccc34)ccc2c1 do in these assays?
Scp1 inh: -1.4; LMPTP block: -0.5; UBC9 SUMO inh: 2.7; SUMO1 PPI mod: -8.9; STEP block: 0.6; DNMT1 block: -12.3

How did CCOc1ccccc1N(CC)C(=O)c1cc2c(s1)-c1ccccc1S(=O)(=O)C2 do in these assays?
LMPTP block: 2.4; SUMO1 PPI mod: -14.7; STEP block: 1.5; DNMT1 block: -6.8

What do the screens show for `COc1ccc2nc3ccccc3nc2c1NC(=O)c1ccc(Cl)cc1Cl`?
Scp1 inh: -4.1; LMPTP block: -4.0; UBC9 SUMO inh: -2.5; SUMO1 PPI mod: -7.9; STEP block: -49.5; DNMT1 block: 56.6*; DNMT1 inh conf: 28.5; Beacon interf: 37.5*

How did c1cc(-c2ccc3nncn3c2)ccc1CN1CCOCC1 do in these assays?
LMPTP block: -1.1; SUMO1 PPI mod: -11.5; STEP block: -0.8; DNMT1 block: 0.6

What do the screens show for `Cc1nnc(SCC(=O)NCc2ccco2)[nH]c1=O`?
Scp1 inh: 17.9; LMPTP block: -1.3; UBC9 SUMO inh: 4.0; SUMO1 PPI mod: 8.5; STEP block: 1.5; DNMT1 block: 19.6

Results for O=C(C[C@@H]1C/C=C\C[C@@H](Cc2ccc(F)cc2)C(=O)OC[C@@H](Cc2ccccc2)NC1=O)N[C@H](CO)Cc1ccccc1 ?
Scp1 inh: -2.3; LMPTP block: 2.0; SUMO1 PPI mod: 1.9; STEP block: -0.9; DNMT1 block: 68.2*; DNMT1 inh conf: 3.1; Beacon interf: -0.1

What do the screens show for `Cc1cccc(C)c1NC(=O)CNC(=O)c1ccc2ccccc2n1`?
Scp1 inh: -3.4; LMPTP block: -0.6; SUMO1 PPI mod: -7.4; STEP block: -3.7; DNMT1 block: 0.2

Results for COCC(=O)N(C)C[C@H]1N[C@@](C)(C(=O)OC)[C@H]2C(=O)N(C)C(=O)[C@@H]12 ?
Scp1 inh: -0.1; LMPTP block: -0.8; SUMO1 PPI mod: 4.6; STEP block: -8.7; DNMT1 block: 85.7*; DNMT1 inh conf: -0.2; Beacon interf: 3.0

How did N#CCSc1nnc(-c2ccc(F)cc2)n1N do in these assays?
Scp1 inh: -1.4; LMPTP block: -1.5; UBC9 SUMO inh: 8.0; SUMO1 PPI mod: 3.4; STEP block: -1.3; DNMT1 block: 91.8*; DNMT1 inh conf: 4.7; Beacon interf: 4.5

Results for CC12CCC3c4ccc(O)c([N+](=O)[O-])c4CCC3C1CCC2=O (stereo not drawn) ?
LMPTP block: 30.9; SUMO1 PPI mod: -7.8; STEP block: -2.3; DNMT1 block: 78.3*; DNMT1 inh conf: 7.4; Beacon interf: 6.0

What do the screens show for `CC(C)CCn1c(COc2ccccc2)nn(CCC#N)c1=S`?
Scp1 inh: -7.0; LMPTP block: 0.3; UBC9 SUMO inh: -5.6; SUMO1 PPI mod: 6.2; STEP block: 3.5; DNMT1 block: -1.5

Results for COc1ccccc1-c1nnc(SCC(=O)NCc2cccs2)n1N ?
Scp1 inh: -6.0; LMPTP block: 0.4; UBC9 SUMO inh: 15.9; SUMO1 PPI mod: -1.5; STEP block: -1.3; DNMT1 block: -0.4

How did C=CCc1cccc2cc(C(=O)Nc3ccc(CC(=O)O)cc3)c(=O)oc12 do in these assays?
Scp1 inh: 28.6; LMPTP block: 1.2; UBC9 SUMO inh: 20.2; SUMO1 PPI mod: -4.4; STEP block: 8.0; DNMT1 block: 80.5*; DNMT1 inh conf: 4.9; Beacon interf: 5.8

How did O=C1c2ccccc2C(=O)N1CCc1c(-c2[nH]c3ccccc3c2CCN2C(=O)c3ccccc3C2=O)[nH]c2ccccc12 do in these assays?
Scp1 inh: -4.2; LMPTP block: -1.6; SUMO1 PPI mod: 3.1; STEP block: 3.0; DNMT1 block: 55.7*; DNMT1 inh conf: 2.7; Beacon interf: 0.7

How did O=C(Nc1nc(-c2ccccn2)cs1)c1cc2ccccc2o1 do in these assays?
Scp1 inh: -3.7; LMPTP block: 3.5; UBC9 SUMO inh: -30.5; SUMO1 PPI mod: 3.9; STEP block: -1.5; DNMT1 block: -1.5

How did O=C(O)COc1ccc(Br)cc1/C=N\Nc1ccccn1 do in these assays?
Scp1 inh: 0.1; LMPTP block: 0.2; UBC9 SUMO inh: 2.9; SUMO1 PPI mod: -3.1; STEP block: 0.4; DNMT1 block: -1.6
